Compound activity from PubChem.
Sampled rows, rich in hits. Any-hit rate of the full collection: about 3%.
Lipid droplet – modulators of hepatic lipid droplet formation | AML12 mouse hepatocytes, oleate lipid droplets, BODIPY imaging | inhibition, % at 6.5 µM | 240,000 compounds, 0.4% hits | AID 1656;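 active = lipid droplet intensity inhibited by at least 50%, with more than 500 cells counted; inconclusive = wells with under 300 cells, treated as cytotoxic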
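Test system: AML12 hepatocytes (mouse); reagent: oleate loading, 100 µM; dosing: one dose, 6.5 µM compound; incubation: overnight exposure; signal: fluorescence imaging, 20x objective, two fields per well; read-out basis: % inhibition of corrected integrated BODIPY droplet signal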
GASC-1 inh – human JMJD2C demethylase inhibition. GST-JMJD2C(1-420) H3K9me3 demethylation, DELFIA europium. 330,000 compounds, 0.069% hits. inhibition, % at 2.35 µM. Q9H3R0;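 active = more than half of a compound's replicate wells show inhibition beyond 50%, single wells judged on their own value; inconclusive = some, but no more than half, of replicates pass 50% inhibition; inactive = no replicate passes 50% inhibition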;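 also: signal counts dimethyl H3K9 product captured on neutravidin plate; 0% = median of DMSO wells and 100% = 0.3 times that DMSO median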
NPR1 activator – GC-A (human) enzyme activation; P16066; HEK293 GC-A cells, cGMP TR-FRET, EC30 ANP; 0% at EC30 ANP, 100% saturating ANP; activation, % at 10 µM; 370,000 compounds, 0.14% hits; in the data active = activation above about 40%
Target sequence (P16066 whole entry, looked up): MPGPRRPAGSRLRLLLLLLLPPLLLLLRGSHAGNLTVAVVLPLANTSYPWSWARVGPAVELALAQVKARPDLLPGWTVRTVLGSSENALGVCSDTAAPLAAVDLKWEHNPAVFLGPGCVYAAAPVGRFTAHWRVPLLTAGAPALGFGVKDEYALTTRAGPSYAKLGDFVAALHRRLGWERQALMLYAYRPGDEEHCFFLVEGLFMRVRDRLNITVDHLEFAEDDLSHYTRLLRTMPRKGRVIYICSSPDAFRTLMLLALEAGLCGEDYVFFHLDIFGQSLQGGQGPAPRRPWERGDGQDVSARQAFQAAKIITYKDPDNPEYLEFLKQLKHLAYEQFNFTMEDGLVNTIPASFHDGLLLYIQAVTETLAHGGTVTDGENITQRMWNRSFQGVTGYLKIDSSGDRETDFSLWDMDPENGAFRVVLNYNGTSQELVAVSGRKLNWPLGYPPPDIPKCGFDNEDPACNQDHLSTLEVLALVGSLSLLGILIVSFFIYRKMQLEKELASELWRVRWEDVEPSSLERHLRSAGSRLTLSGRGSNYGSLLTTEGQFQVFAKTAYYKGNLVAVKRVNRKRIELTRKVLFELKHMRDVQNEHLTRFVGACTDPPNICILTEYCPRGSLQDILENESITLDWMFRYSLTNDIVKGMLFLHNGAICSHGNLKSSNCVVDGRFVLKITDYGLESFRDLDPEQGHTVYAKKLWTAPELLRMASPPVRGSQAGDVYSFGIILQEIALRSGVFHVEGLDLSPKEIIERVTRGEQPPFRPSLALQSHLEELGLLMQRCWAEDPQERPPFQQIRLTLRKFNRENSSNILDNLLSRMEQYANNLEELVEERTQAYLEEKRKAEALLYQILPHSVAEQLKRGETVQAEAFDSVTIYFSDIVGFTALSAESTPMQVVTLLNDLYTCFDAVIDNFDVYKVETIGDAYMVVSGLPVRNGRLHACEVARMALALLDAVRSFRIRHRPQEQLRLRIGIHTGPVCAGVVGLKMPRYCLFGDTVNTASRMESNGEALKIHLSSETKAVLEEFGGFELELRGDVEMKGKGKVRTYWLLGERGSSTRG
aDG glyco up – alpha-DG glycosylation activation | activation, % at 10 µM | 360,000 compounds, 0.22% hits | Pro5-aDG cells, alpha-DG glycosylation AlphaScreen (IIH6); 0% Pro5, 100% B10-LARGE cell signal;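 active = activation of at least 8% versus controls, or a plate z-score of at least 8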;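 also: Pro5 are CHO cells carrying HIG-tagged alpha-DG that lacks glycosylation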
GRIN3A LBD mod – NR3A (human) ligand-binding domain modulation; NR3A LBD differential scanning fluorimetry, Tm shift; 0% = protein alone, 100% = glycine-bound protein; Tm shift relative to glycine control, % at 25 µM; 340,000 compounds, 2.5% hits;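 active = melting temperature shift of at least 10% of the positive control shift, at one fixed dose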
NPR2 activator – GC-B (human) receptor activation | P20594 | HEK293-GC-B cells, CNP EC30, cGMP TR-FRET; 0% at EC30 CNP, 100% saturating CNP | activation, % at 10 µM | 370,000 compounds, 0.11% hits | AID 1920062;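 active = activation at 10 µM reaching about 35% in either raw or pattern-adjusted values, limit read from the data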
An asterisk follows results filed as active; ? = inconclusive; . = no result shown.

SMILES	Lipid droplet	GASC-1 inh	NPR1 activator	aDG glyco up	GRIN3A LBD mod	NPR2 activator
O=C(C=Cc1ccccc1)c1c[nH]c2ccccc2c1=O	.	.	3	1	-17	-2
OC[C@@H]1[C@@H](c2ccccc2)C(c2ccc(F)cc2)=NN1c1ccccc1	.	.	.	0	-9	.
COc1cc(/C=N/NC(N)=S)ccc1OC(=O)c1ccc(C)cc1	-19	-1	1	0	26*	4
O=C(Nc1cccc(C(F)(F)F)c1)C(Sc1ncnc2ccccc12)c1ccccc1 (stereo not drawn)	28	0	-2	0	18*	-1
O=C(COc1ccccc1F)Nc1cc(S(=O)(=O)Nc2cccc(Cl)c2)ccc1O	.	7	-6	0	27*	-2
O=C(Oc1ccc(Br)cc1C(=S)N1CCCC1)c1ccccc1F	-4	2	-1	0	2	4
Cc1ccc(C(=O)CCC(=O)N2CCN(c3ccccc3O)CC2)cc1	.	-4	-1	0	19*	0
Cc1ccccc1CNC(=O)C1CCC(CNS(=O)(=O)c2cccc3cccnc23)CC1 (stereo not drawn)	.	.	0	.	.	1
Cc1cc2c(nc1C)CCCN2S(=O)(=O)c1ccccc1	.	.	3	.	.	7
COc1ccc(NC(=O)CN(C)CC(=O)Nc2ccccc2SC)cc1	0	2	-3	0	-1	0
CC(C)(C)N1C(=O)c2ccc(C(=O)Nc3ccc(C(=O)O)cc3)cc2C1=O	-1	-2	-3	0	1	5
COc1ccc(C(=O)Nc2ccc3ccccc3c2)c(OC)c1	-16	5	2	0	18*	-2
CN(CCc1ccccn1)C(=O)Nc1ccc(Cl)cc1	16	2	6	0	2	-1
CCCOc1ccc(-c2c(C(=O)N/N=C/c3ccc(OCC)cc3)nnn2-c2nonc2N)cc1	-2	2	7	0	5	6
CCC1(c2ccc(F)cc2)NC(=O)N(CC(=O)N2CC(=O)Nc3ccccc32)C1=O (stereo not drawn)	.	2	2	0	4	2
NC(=S)N/N=C/c1ccc(-c2cccc([N+](=O)[O-])c2)o1	.	-37	-7	0	9	-3
Cn1cccc1C(=O)N1CCN(S(=O)(=O)c2ccc(F)cc2)CC1	.	.	0	.	.	-5
C(=N\Nc1nc(N2CCCCC2)nc(N2CCCCC2)n1)/c1c[nH]c2ccccc12	-4	-5	0	0	10*	-3
COc1ccc(/C=N/NC(=O)CCCOc2ccc(Cl)cc2Cl)cc1	-30	4	10	0	16*	0
CN(C)c1ccc(NC(=O)Nc2cccc(Cl)c2)cc1	2	-6	1	0	22*	-1
Cc1ccc(-c2nc3ncccn3c2Nc2ccc3c(c2)OCCO3)cc1	-5	33	41*	0	4	44*
O=C(N/N=C/c1cn(Cc2ccccc2)c2ccccc12)c1cc(O)cc(O)c1	-8	-3	0	0	6	2
O=C(CCC1COc2ccccc2O1)Nc1ccc(Cl)cn1 (stereo not drawn)	1	.	1	0	12*	-4
Cc1ccc(NC(=S)N(Cc2cccc(Br)c2)CC2CCC(C(=O)O)CC2)cc1 (stereo not drawn)	18	-2	-1	0	13*	4
O=C(OC12CCCN(C1)/C(=C/c1ccccc1)C2)C1CCCC1 (stereo not drawn)	.	.	4	.	.	-6
SMILES	Lipid droplet	GASC-1 inh	NPR1 activator	aDG glyco up	GRIN3A LBD mod	NPR2 activator
CCOc1ccc(C(=O)NNC(=O)CCNC(=O)c2ccc(Br)cc2)cc1OC	.	8	1	0	-1	1
Fc1cccc(NC(=S)NCCc2ccccc2)c1	-9	-3	1	1	28*	5
CCC(C)NC(=O)CSc1nnc(-c2cc(OC)c(OC)c(OC)c2)o1 (stereo not drawn)	.	.	-1	.	.	-6
FC(F)(F)c1cccc(N2CCN(c3ccc4nnc(-c5ccccc5)n4n3)CC2)c1	26	-2	0	0	22*	-4
Cn1c(O)c(/C=N/NC(=O)c2cc3ccccc3cc2O)c2ccccc21	-2	11	3	0	21*	-4
CCOC(=O)NC[C@@]1(C(=O)OC)CC(=O)N(Cc2ccc(Cl)cc2)[C@@H]1c1ccc(OC)cc1	.	.	-6	.	.	-7
Clc1ccc2c(NCc3ccccn3)ccnc2c1	2	-2	-3	1	-1	-4
COc1cccc(C(=O)COc2ccc(NC(=O)c3ccccc3)cc2)c1	-8	5	4	0	11*	3
CNC(=S)Nc1ccc(-c2nc3ccc(C)cc3s2)cc1	-11	8	18	1	28*	3
CCCCCCc1cc2cc(-c3nnc(-c4ccccc4O)o3)c(=O)oc2cc1O	.	43	10	0	29*	10
COc1ccc(NC(=O)C(c2ccc(OC)cc2)N(Cc2ccco2)C(=O)CC2NC(=O)NC2=O)cc1 (stereo not drawn)	21	33	0	0	0	0
CCOC(=O)[C@]12CCCCC/C=C\1N(CCc1ccc(Cl)cc1)C(=O)[C@H]2CC(=O)NCCCOC	.	.	0	.	.	-8
CCN1C[C@@H]2[C@@H]3C(=O)N(C)C(=O)[C@@H]3[C@](CC)(C1=O)N2C(=O)c1ccccc1	.	.	0	0	0	-3
COc1cccc(C(=O)Nc2cccc(OCC(=O)c3ccccc3)c2)c1	11	-12	-1	1	-14	15
Oc1c(Cl)cc(Cl)cc1/C=N/NC(=S)NC1CC2C=CC1C2 (stereo not drawn)	-56	5	1	0	12*	5
O=c1cc(NS(=O)(=O)c2ccccc2)nc(SCc2ccc(Cl)cc2)[nH]1	6	1	-4	0	20*	1
CCCCCCCCN1CN2Cc3cc(OC)ccc3C2CS1(=O)=O (stereo not drawn)	.	.	2	.	.	6
CCN(CC)CCn1c(-c2ccc(C)cc2)nc(=S)c2c1CC(C)(C)OC2	-20	.	-2	0	14*	2
CCOc1ccccc1Nc1ccnc2cc(Cl)ccc12	-12	-1	-10	3	228*	-8
COc1ccccc1OCCNC(=O)C1CC(=O)N(c2cccc(SC)c2)C1 (stereo not drawn)	.	2	-1	0	17*	2
c1ccc(-c2nnc(-c3ccccc3)c(-c3c[nH]c4ccccc34)n2)cc1	.	23	4	0	15*	-6
C[C@H](O)[C@@H]1CN2CCc3ccc(N4CCOCC4)cc3[C@@H]2C[C@@H]1N(C)C(=O)c1ccccc1F	.	.	1	.	.	-2
